Measurements gathered from unrelated publications.
Protocols differ between the studies behind these lines.
gag-pol reverse transcriptase: Gag-Pol polyprotein, reverse transcriptase (gag-pol, Human immunodeficiency virus 1, UniProt P03366)
gyrA: DNA gyrase subunit A (gyrA, Escherichia coli K-12, UniProt P0AES4)
OPRD1: Delta-type opioid receptor (OPRD1, Homo sapiens, UniProt P41143)
HTR3A: 5-hydroxytryptamine receptor 3A (HTR3A, Homo sapiens, UniProt P46098)

SMILES | target | test | endpoint | value
Cc1cc(C)cc(S(=O)(=O)c2c(C(=O)NCCNS(=O)(=O)c3ccc(F)cc3)[nH]c3ccc(Cl)cc23)c1 | gag-pol reverse transcriptase | enzyme activity, inhibitor, ELISA | IC50 | 66 nM
CC1=C(/C=C/C2=CCC[C@@]3(C)[C@H]2CC[C@@H]3[C@@](C)(O)CCCC(C)C)C[C@@H](O)CC1 | Oxysterols receptor LXR-alpha (NR1H3, Homo sapiens, UniProt Q13133) | coactivator recruitment, agonist, TR-FRET | EC50 | 10 to 100 nM
Cc1cnc(-c2ccc(-c3ccc(NC(=O)Nc4c(F)cc(F)cc4F)cc3F)c3c2C(=O)NC3)[nH]1 | STE20-like serine/threonine-protein kinase (SLK, Homo sapiens, UniProt Q9H2G2) | binding, competition with immobilised ligand | Kd | 0.3 nM
Cc1cc(C#N)ccc1C(=O)Nc1ccc(C(=O)N[C@@H](CC(N)=O)C(=O)Nc2ccc(C(=O)Nc3ccc(C(=O)Nc4ccc(C(=O)O)cc4)c(O)c3OC(C)C)cc2)cc1 | gyrA | enzyme activity, inhibitor | IC50 | 1700 nM
CNc1nc(C#Cc2ccc(Br)s2)nc2c1ncn2[C@H]1[C@H](O)[C@H](O)[C@]2(C(=O)OC)C[C@H]12 | OPRD1 | ligand displacement, radioligand | Ki | > 10000 nM
Cc1cc(C)cc(S(=O)(=O)c2c(C(=O)NCCCNS(=O)(=O)c3ccc([N+](=O)[O-])cc3)[nH]c3ccc(Cl)cc23)c1 | gag-pol reverse transcriptase | enzyme activity, inhibitor, ELISA | IC50 | 120 nM
CC(C)Oc1c(NC(=O)c2ccc(NC(=O)[C@H](CC(N)=O)NC(=O)c3ccc(NC(=O)c4ccccc4)cc3)cc2)ccc(C(=O)Nc2ccc(C(=O)O)cc2)c1O | gyrA | enzyme activity, inhibitor | IC50 | 4000 nM
N#Cc1ccc(COc2cccc(C3CCN(Cc4nc5ccc(C(=O)O)cc5n4C[C@@H]4CCO4)CC3)n2)c(F)c1 | Gastric inhibitory polypeptide receptor (GIPR, Homo sapiens, UniProt P48546) | cAMP, agonist | EC50 | > 10000 nM
Cc1cc(C)cc(S(=O)(=O)c2c(C(=O)NCCCCCNS(=O)(=O)c3ccc(C#N)cc3)[nH]c3ccc(Cl)cc23)c1 | gag-pol reverse transcriptase | enzyme activity, inhibitor, ELISA | IC50 | 160 nM
CNc1nc(C#Cc2ccc(Cl)s2)nc2c1ncn2[C@H]1[C@H](O)[C@H](O)[C@]2(C(=O)NCCN)C[C@H]12 | OPRD1 | ligand displacement, radioligand | Ki | > 10000 nM
Cc1cc(C)cc(S(=O)(=O)c2c(C(=O)NCCCCNS(=O)(=O)c3ccc(C#N)cc3)[nH]c3ccc(Cl)cc23)c1 | gag-pol reverse transcriptase | enzyme activity, inhibitor, ELISA | IC50 | 120 nM
O[C@@H]1[C@H](O)[C@@H]2C[C@@H]2[C@H]1n1cnc2c(NCc3cccc(Cl)c3)ncnc21 | OPRD1 | ligand displacement, radioligand | Ki | > 10000 nM
CC(C)Oc1c(NC(=O)c2ccc(NC(=O)[C@H](CC(N)=O)NC(=O)c3ccc(NC(=O)Cc4ccc(C#N)cc4)cc3)cc2)ccc(C(=O)Nc2ccc(C(=O)O)cc2)c1O | gyrA | enzyme activity, inhibitor | IC50 | 16300 nM
Cc1cc(C)cc(S(=O)(=O)c2c(C(=O)NCCCCNS(=O)(=O)c3ccc(Br)cc3)[nH]c3ccc(Cl)cc23)c1 | gag-pol reverse transcriptase | enzyme activity, inhibitor, ELISA | IC50 | 150 nM
CNC(=O)[C@@]12C[C@@H]1[C@@H](n1cnc3c(NC)nc(C#Cc4ccc(Br)s4)nc31)[C@H](O)[C@@H]2O | OPRD1 | ligand displacement, radioligand | Ki | > 10000 nM
CC(C)Oc1c(NC(=O)c2ccc(NC(=O)[C@H](CC(N)=O)NC(=O)c3ccc(NC(=O)c4ccc([N+](=O)[O-])c(OC(C)C)c4O)cc3)cc2)ccc(C(=O)Nc2ccc(C(=O)O)cc2)c1O | gyrA | enzyme activity, inhibitor | IC50 | > 50000 nM
N#Cc1ccc(Nc2nc(N)cc(Oc3ccc(-c4ccc(C#N)cc4)cc3Cl)n2)cc1 | gag-pol reverse transcriptase | enzyme activity, inhibitor | IC50 | 30 nM
CC(C)Oc1c(N)ccc(C(=O)Nc2ccc(C(=O)N[C@@H](CC(N)=O)C(=O)Nc3ccc(C(=O)Nc4ccc(C(=O)Nc5ccc(C(=O)O)cc5)c(O)c4OC(C)C)cc3)cc2)c1O | gyrA | enzyme activity, inhibitor | IC50 | 50000 nM
CNc1nc(C#Cc2ccc(Cl)s2)nc2c1ncn2[C@H]1[C@H](O)[C@H](O)[C@]2(C(=O)OCCC(C)C)C[C@H]12 | OPRD1 | ligand displacement, radioligand | Ki | > 10000 nM
Cc1ccc(S(=O)(=O)NCCCCNC(=O)c2[nH]c3ccc(Cl)cc3c2S(=O)(=O)c2cc(C)cc(C)c2)cc1 | gag-pol reverse transcriptase | enzyme activity, inhibitor, ELISA | IC50 | 140 nM
CCCCN1CCC(COC(=O)c2ccc(N)c(OCF)c2)CC1 | HTR3A | cell-free assay, radioligand | Ki | > 10000 nM
CCn1c(-c2nc3cc(C(=O)N4CCC[C@@H](N)C4)cc(OC)c3n2C)cc2cccnc21 | HTR3A | calcium signal, agonist | EC50 | > 50100 nM
CNC(=O)[C@@]12C[C@@H]1[C@@H](n1cnc3c(NCCCO)nc(C#Cc4ccc(Cl)s4)nc31)[C@H](O)[C@@H]2O | OPRD1 | ligand displacement, radioligand | Ki | > 10000 nM
N#Cc1ccc(Nc2nc(N)cc(Oc3c(F)cc(-c4ccc(C#N)c(F)c4)cc3F)n2)cc1 | gag-pol reverse transcriptase | enzyme activity, inhibitor | IC50 | 40 nM
O[C@@H]1[C@H](O)[C@@H]2C[C@@H]2[C@H]1n1cnc2c(NCC(c3ccccc3)c3ccccc3)nc(C#Cc3ccccc3)nc21 | OPRD1 | ligand displacement, radioligand | Ki | > 10000 nM
Cc1cc(C)cc(S(=O)(=O)c2c(C(=O)NCCNS(=O)(=O)c3ccccc3F)[nH]c3ccc(Cl)cc23)c1 | gag-pol reverse transcriptase | enzyme activity, inhibitor, ELISA | IC50 | 83 nM
